For series [1], the target named is T1, Kinesin-like protein KIF11 (Homo sapiens, UniProt P52732).
T1 sequence (P52732 whole entry): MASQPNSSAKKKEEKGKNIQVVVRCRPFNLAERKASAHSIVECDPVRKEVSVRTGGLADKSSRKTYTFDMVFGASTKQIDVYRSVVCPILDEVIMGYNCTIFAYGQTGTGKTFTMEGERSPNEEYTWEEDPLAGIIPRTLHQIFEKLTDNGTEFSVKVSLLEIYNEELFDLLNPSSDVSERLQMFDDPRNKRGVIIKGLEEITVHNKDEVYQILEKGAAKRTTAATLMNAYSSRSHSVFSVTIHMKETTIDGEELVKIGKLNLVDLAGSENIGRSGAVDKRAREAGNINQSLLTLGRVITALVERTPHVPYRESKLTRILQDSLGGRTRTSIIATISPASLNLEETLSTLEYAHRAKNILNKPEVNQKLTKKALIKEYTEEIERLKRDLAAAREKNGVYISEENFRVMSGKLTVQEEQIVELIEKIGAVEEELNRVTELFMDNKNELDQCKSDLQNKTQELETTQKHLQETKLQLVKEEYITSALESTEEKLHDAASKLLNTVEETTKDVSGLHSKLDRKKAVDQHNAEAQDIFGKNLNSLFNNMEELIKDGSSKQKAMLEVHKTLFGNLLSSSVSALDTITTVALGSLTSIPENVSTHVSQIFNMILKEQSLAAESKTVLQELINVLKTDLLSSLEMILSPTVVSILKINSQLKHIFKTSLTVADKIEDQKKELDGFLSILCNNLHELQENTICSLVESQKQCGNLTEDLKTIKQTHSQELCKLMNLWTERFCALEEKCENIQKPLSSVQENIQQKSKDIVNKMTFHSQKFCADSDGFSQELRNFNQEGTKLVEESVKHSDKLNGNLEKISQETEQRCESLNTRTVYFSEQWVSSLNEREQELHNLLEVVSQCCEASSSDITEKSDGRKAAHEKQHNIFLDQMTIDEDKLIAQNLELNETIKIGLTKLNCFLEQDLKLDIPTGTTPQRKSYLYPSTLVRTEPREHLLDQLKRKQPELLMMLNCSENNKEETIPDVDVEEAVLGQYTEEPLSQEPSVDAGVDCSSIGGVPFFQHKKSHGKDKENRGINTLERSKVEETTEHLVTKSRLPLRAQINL
Put plainly: Inhibition of KSP by ATPase assay.

Series [2] is described as follows: Solubility in citrate at pH 4.0. It counts as physicochemical. Put shortly:
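Solubility of crystalline solid determined in citrate buffer at pH 4.0.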

Series [3] can be described thus: Partition coefficient, log P of the compound. It counts as physicochemical. As to conditions: octanol/water.
Another series concerns A2780. The series is described as follows: Mitotic arrest in human A2780 cells. It counts as functional, cell-based.
The nature of series [4]: Half life in mongrel dog at 0.25 mg/kg, iv. It counts as ADME, organism-based, Canis lupus familiaris. Details: dose 0.25 mg/kg, route intravenous. As to conditions: in vivo. Put shortly:
(§1)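 Single iv dose of 0.25 mpk given to two mongrel dogs, one male and one female.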

The nature of series [5]: Aqueous solubility at pH 10.3. It counts as physicochemical. To be noted: aqueous medium. Put shortly:
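Solubility of crystalline material measured in water; final pH of the solution was 10.3.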

A short description of series [6]: Volume of distribution in mongrel dog at 0.25 mg/kg, iv. As to conditions: in vivo, read-out: Vdss. Details: dose 0.25 mg/kg, route intravenous. It counts as ADME, organism-based, Canis lupus familiaris. In outline:
as §1

Series [7] deals with Voltage-gated inwardly rectifying potassium channel KCNH2 (Homo sapiens, UniProt Q12809). Put plainly: Inhibition of hERG expressed in HEK cells by radioligand binding assay. It counts as toxicity, cell-based, HEK293. (In general: The hERG channel carries a current that helps repolarise heart muscle cells.)
Series [8] is described as follows: Clearance in mongrel dog at 0.25 mg/kg, iv. Details: dose 0.25 mg/kg, route intravenous. It counts as ADME, organism-based, Canis lupus familiaris. To be noted: in vivo. Put shortly: as §1
Series [9] in a line: Solubility in citrate at pH 6.5. It counts as physicochemical. In outline:
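Crystalline solid; solubility determined in pH 6.5 citrate buffer.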

pEC50, pIC50: −log10 of the molar value. In brackets after ≈: the same amount, converted by molar mass.

Chain of Voltage-gated inwardly rectifying potassium channel KCNH2 (Q12809 whole entry): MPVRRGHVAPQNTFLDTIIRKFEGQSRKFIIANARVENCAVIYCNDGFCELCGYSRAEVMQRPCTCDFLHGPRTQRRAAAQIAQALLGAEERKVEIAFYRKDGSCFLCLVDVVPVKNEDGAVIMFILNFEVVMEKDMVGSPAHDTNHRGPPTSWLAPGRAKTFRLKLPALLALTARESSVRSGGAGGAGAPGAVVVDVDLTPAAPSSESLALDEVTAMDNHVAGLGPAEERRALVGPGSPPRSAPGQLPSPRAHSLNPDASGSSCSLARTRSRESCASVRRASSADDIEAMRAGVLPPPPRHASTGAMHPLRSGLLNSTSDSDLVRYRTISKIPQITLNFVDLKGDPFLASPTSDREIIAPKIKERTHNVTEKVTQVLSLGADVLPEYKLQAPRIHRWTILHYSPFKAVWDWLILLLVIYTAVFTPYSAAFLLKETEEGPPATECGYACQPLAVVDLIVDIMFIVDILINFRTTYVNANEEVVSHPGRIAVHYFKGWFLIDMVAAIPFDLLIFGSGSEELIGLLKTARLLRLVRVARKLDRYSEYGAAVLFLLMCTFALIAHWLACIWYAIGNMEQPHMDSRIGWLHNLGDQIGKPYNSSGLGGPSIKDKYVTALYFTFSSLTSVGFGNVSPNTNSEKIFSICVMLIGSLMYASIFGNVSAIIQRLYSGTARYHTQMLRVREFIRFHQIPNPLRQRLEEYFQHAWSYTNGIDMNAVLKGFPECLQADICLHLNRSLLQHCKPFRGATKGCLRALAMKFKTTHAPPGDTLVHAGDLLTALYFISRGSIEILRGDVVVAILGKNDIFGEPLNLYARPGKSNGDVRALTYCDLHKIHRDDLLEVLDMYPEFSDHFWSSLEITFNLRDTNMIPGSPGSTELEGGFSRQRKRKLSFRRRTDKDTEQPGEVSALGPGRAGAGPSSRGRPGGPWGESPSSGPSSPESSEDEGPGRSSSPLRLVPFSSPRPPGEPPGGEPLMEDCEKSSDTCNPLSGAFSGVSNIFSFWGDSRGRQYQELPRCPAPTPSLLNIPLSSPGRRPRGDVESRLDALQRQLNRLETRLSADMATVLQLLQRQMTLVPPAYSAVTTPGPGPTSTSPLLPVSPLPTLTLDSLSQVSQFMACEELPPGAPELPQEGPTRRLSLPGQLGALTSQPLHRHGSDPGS

The molecule `CCNC(=O)N1N=C(c2cc(F)ccc2F)CC1(CCCCNC(=O)c1cnc[nH]1)c1ccccc1` (stereo unspecified) had a pIC50 in series [1] of 6.16.

On to `CN(C)C(=O)N1N=C(c2cc(F)ccc2F)C[C@@]1(CCCN)c1ccccc1`, for which the solubility in [2] is over 12000 µg/mL; in series [5], 1700 µg/mL (≈ 4.4 mM). In addition, the logP in series [3] was determined as 1.2. This molecule also gave a pEC50 in the series on A2780 of 8.28. In series [4], this molecule showed a half-life of 14.7 h. Moreover, the Vd in [6] stood at 14 L/kg. In addition, the pIC50 in series [1] was 8.72; in [7], 4.71. Besides, the clearance in series [8] was found to be 14.5 mL/min/kg.

As to `CNC(=O)N1N=C(c2cc(F)ccc2F)CC1(C)c1ccccc1` (stereo unspecified), the negative logarithm of the IC50 (pIC50) in series [1] was 6.55.

In [1], `CCNC(=O)N1N=C(c2cc(F)ccc2F)CC1(CCCCNC(=O)c1ccccc1)c1ccccc1` (stereo unspecified) gave a pIC50 of 6.05.

`NCCCC1(c2ccccc2)CC(c2cc(F)ccc2F)=NN1C(=O)N1CCCC1` (stereo unspecified) had a pIC50 in series [1] of 7.59. Compared with the last molecule, the pIC50 is 1.54 log units higher.

`CCNC(=O)N1N=C(c2cc(F)ccc2F)CC1(CCCCNC(=O)c1ncc[nH]1)c1ccccc1` (stereo unspecified) showed a negative logarithm of the IC50 (pIC50) in series [1] of 6.26. This pIC50 lies 1.33 log units lower than the previous one.

In [1], `NCCCC1(c2ccccc2)CC(c2cc(F)ccc2F)=NN1C(=O)N1CCOCC1` (stereo unspecified) showed a negative logarithm of the IC50 (pIC50) of 6.91.

`NCCCC1(c2ccccc2)CC(c2cc(F)ccc2F)=NN1C(=O)N1CCC1` (stereo unspecified) had a negative-log IC50 (pIC50) in [1] of 7.26.

The molecule `CCNC(=O)N1N=C(c2cc(F)ccc2F)CC1(CCO)c1ccccc1` (stereo unspecified) had a pIC50 in series [1] of 6.22. This pIC50 lies 1.04 log units lower than the previous one.

Regarding `CCNC(=O)N1N=C(c2cc(F)ccc2F)CC1(CCCO)c1ccccc1` (stereo unspecified), the negative-log IC50 (pIC50) in series [1] is 6.13.

The molecule `CCNC(=O)N1N=C(c2cc(F)ccc2F)CC1(CCCCNC(=O)c1ccccn1)c1ccccc1` (stereo unspecified) showed a negative logarithm of the IC50 (pIC50) in [1] of 6.41.

As for `CCNC(=O)N1N=C(c2cc(F)ccc2F)CC1(CCCCNCc1ccccc1)c1ccccc1` (stereo unspecified), the pIC50 in series [1] was 7.00.

Consider `CN(C)C(=O)N1N=C(c2cc(F)ccc2F)CC1(CCCN)c1ccccc1` (stereo unspecified), for which, in [1], the pIC50 is 8.10.

In series [3], `CC(=O)N1N=C(c2cc(F)ccc2F)C[C@H]1c1cccc(O)c1` came in with a lipophilicity (logP) of 3.1. In addition, the negative-log EC50 (pEC50) in the series with A2780 was 7.61. Moreover, in series [4], the half-life was 1 h. In series [6], the Vd stood at 1.6 L/kg. Moreover, the negative logarithm of the IC50 (pIC50) in series [1] is 7.61. This molecule also had a clearance in series [8] of 22.1 mL/min/kg. Further, the solubility in series [9] was determined as 29 µg/mL (≈ 0.0917 mM).

In series [1], `CCNC(=O)N1N=C(c2cc(F)ccc2F)CC1(CCCCN)c1ccccc1` (stereo unspecified) gave a negative logarithm of the IC50 (pIC50) of 7.17.

In turn, `CCNC(=O)N1N=C(c2cc(F)ccc2F)CC1(CCCCO)c1ccccc1` (stereo unspecified) showed a negative-log IC50 (pIC50) in series [1] of 6.16.

`CCNC(=O)N1N=C(c2cc(F)ccc2F)CC1(CCN)c1ccccc1` (stereo unspecified) had a pIC50 in series [1] of 6.41. Against the preceding molecule, the pIC50 is 0.25 log units higher.

As for `CNC(=O)N1N=C(c2cc(F)ccc2F)CC1(CO)c1ccccc1` (stereo unspecified), the pIC50 in series [1] was 6.04.

On to `NCCCC1(c2ccccc2)CC(c2cc(F)ccc2F)=NN1C(=O)N1CCCCC1` (stereo unspecified), for which the pIC50 in series [1] was 7.07.

As for `CCNC(=O)N1N=C(c2cc(F)ccc2F)CC1(CCCCN(C)C)c1ccccc1` (stereo unspecified), the negative logarithm of the IC50 (pIC50) in [1] is 6.99.

`CCNC(=O)N1N=C(c2cc(F)ccc2F)CC1(CCCC[N+](C)(C)[O-])c1ccccc1` (stereo unspecified): in [1], the pIC50 is 6.23. This pIC50 lies 0.76 log units lower than the previous one.

As for `CCNC(=O)N1N=C(c2cc(F)ccc2F)CC1(CCCCN1CC2C=CC1C2)c1ccccc1` (stereo unspecified), the pIC50 in series [1] is 6.92.

A word on the pIC50: it is −log10 of the IC50, conventionally taken in molar units. One may read the solubility as the dissolved amount per volume that the medium holds. A low value points to little dissolved substance. Usually logP stands for the decadic logarithm of the partition coefficient of the neutral form, usually between octanol and water. The low end stands for lower lipophilicity, the high end for higher lipophilicity. As a reminder, the pEC50 is −log10 of the EC50, conventionally taken in molar units. Lower therefore signals a high EC50. For orientation: half-life means the time needed for the level to fall by half in the phase considered. Low values mean rapid decline, high ones slow decline. For orientation: clearance means the rate of elimination divided by the concentration. The low end stands for a low capacity for elimination, the high end for a high capacity for elimination.

These data come from ChEMBL document CHEMBL1147831, “Kinesin spindle protein (KSP) inhibitors. Part 4: Structure-based design of 5-alkylamino-3,5-diaryl-4,5-dihydropyrazoles as potent, water-soluble inhibitors of the mitotic kinesin KSP” (Bioorg Med Chem Lett, 2006).
